Compound activity as filed in PubChem BioAssay.
SENP8 block-1: blocks the human protease SENP8; inhibition, % at 10 µM; Q96LD8; purified SENP8, Z-RLRGG-aminoluciferin cleavage, luminescence; 330,000 tested, 1.2% active; AID 2540; in the data active = inhibition above about 50%
Target sequence (Q96LD8 whole entry, looked up): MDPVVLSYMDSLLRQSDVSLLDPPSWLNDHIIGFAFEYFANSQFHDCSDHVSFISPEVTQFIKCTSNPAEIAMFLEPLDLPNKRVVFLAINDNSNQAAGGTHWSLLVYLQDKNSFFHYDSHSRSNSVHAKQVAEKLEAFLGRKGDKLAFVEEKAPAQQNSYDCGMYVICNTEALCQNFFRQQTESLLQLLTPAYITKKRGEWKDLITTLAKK
SENP6 block: SENP6 protease inhibition; inhibition, % at 10 µM; Q9GZR1; 330,000 tested, 1.8% active; Recombinant SENP6 catalytic domain, aminoluciferin luminescence; AID 2599;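 active = inhibition above about 50% at the single tested dose, limit read from the data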
SENP8 block-2: inhibitors of human SENP8 protease | Q96LD8 | recombinant SENP8, Nedd8 substrate fluorescence | inhibition, % at 20 µM | 360,000 tested, 0.64% active | AID 602440; in the data active = inhibition mostly above about 40%, no sharp cut-off; inactive = mostly below about 27%
SENP1 inh: inhibitors of human SENP1 SUMO protease catalytic domain | 360,000 tested, 0.21% active | Q9P0U3 | inhibition, % at 10 µM | recombinant SENP1 catalytic domain, CyPet-SUMO1-YPet FRET cleavage | AID 624204;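 active = inhibition at least 30% at 10 µM, raw YFP signal under a set limit, fluorescence ratio 0.5 to 1.5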
Target sequence (Q9P0U3 419-644 limits assumed): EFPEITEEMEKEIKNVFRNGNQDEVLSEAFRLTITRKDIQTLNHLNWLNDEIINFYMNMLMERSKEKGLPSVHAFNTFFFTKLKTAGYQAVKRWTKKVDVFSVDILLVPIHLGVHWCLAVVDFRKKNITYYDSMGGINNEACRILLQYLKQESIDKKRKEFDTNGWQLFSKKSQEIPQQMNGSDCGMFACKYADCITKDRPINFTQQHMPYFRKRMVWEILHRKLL
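Test system: hSENP1 catalytic domain, recombinant; Amount: 20 pM final SENP1 enzyme; Medium: Tris pH 8 buffer plus EDTA, NaCl, BME, BSA, NP40, catalase; Schedule: 50 min enzyme reaction, room temperature, light-protected; Technique: FRET fluorescence in CFP and YFP emission channels; Controls: no-enzyme wells low, DMSO-plus-enzyme wells high control.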
SENP7 inh: blocks the human protease SENP7 | Q9BQF6 | recombinant SENP7, Z-RLRGG-aminoluciferin luminescence, 40 min | inhibition, % at 5 µM | 330,000 tested, 1.5% active | AID 434973;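 active = inhibition above about 50% at the single test dose, limit read from the data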
SENP8 confirm: confirmation of human SENP8 protease inhibitors. shares compounds with SENP7 inh. Recombinant SENP8, Z-RLRGG-aminoluciferin luminescence, 60 min. inhibition, % at 12.5 µM. 6,200 tested, 40% active. AID 488912;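 active = mean inhibition across replicates above about 50%, limit read from the data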
SENP6 confirm: human SENP6 inhibition, confirmed. inhibition, % at 12.5 µM. 6,200 tested, 58% active. shares compounds with SENP7 inh. recombinant SENP6, Z-RLRGG-aminoluciferin luminescence. AID 488915
SENP7 confirm: human SENP7 inhibition, confirmed; shares compounds with SENP7 inh; recombinant SENP7, Z-RLRGG-aminoluciferin luminescence, 40 min; 6,200 tested, 69% active; inhibition, % at 12.5 µM; AID 488917
Casp3 SENP sel: inhibits human caspase-3 in SENP selectivity test; shares compounds with SENP7 inh; purified caspase-3, Z-DEVD-aminoluciferin luminescence, 60 min; inhibition, % at 12.5 µM; 6,200 tested, 60% active;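 active = mean inhibition above about 50%, limit read from the data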
Target sequence (P42574 28-227 limits assumed): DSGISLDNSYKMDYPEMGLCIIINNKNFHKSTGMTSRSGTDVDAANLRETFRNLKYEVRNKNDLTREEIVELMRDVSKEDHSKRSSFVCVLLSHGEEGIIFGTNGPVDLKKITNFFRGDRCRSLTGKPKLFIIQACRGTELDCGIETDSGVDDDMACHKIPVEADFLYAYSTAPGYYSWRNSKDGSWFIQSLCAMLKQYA
SENP luc ctr: luminescence interference (SENP counter-screen); shares compounds with SENP7 inh; Pre-incubated SENP8/Z-RLRGG-aminoluciferin, luciferase luminescence interference; inhibition, % at 12.5 µM; 6,200 tested, 39% active; AID 488919;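 active = mean inhibition above about 50% when retested at one dose, limit read from the data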
Hits are given with their value; 0 = inactive; - = not tested or not shown; ! = a repeat was not active. In the library only some 2.5% were active in any assay of this set; here they are far more common.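 Rule for the calls, unless noted: active = mean inhibition above about 50% in the one-dose retest (limit read from the data); inactive = the rest.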

SMILES | SENP8 block-1 | SENP6 block | SENP8 block-2 | SENP1 inh | SENP7 inh | SENP8 confirm | SENP6 confirm | SENP7 confirm | Casp3 SENP sel | SENP luc ctr
CC(=O)Nc1nc(COc2ccc3ccccc3c2)cs1 | 0 | 62 | 0 | 0 | 62 | 0 | 0 | 81 | - | 0
COc1cccc2cc(-c3nnc(-c4ccccc4)o3)c(=O)oc12 | 73.8 | 92.1 | 0 | 0 | 89.9 | 0 | 0 | 0 | 0 | 0
Oc1ccc(-c2csc(Nc3ccccn3)n2)cc1O | 61 | 87 | 0 | 0 | 0 | 78 | 79 | 92 | 0 | 81
COc1ccccc1OCC(=O)N1CCN(S(=O)(=O)c2ccc(Cl)cc2)CC1 | 0 | 0 | 0 | 0 | 0 | - | - | - | - | -
CCC(C)[C@@H](N)C(=O)N/N=C/c1cccc2nccnc12 (some centres undefined) | 0 | 0 | - | - | 0 | - | - | - | - | -
CN(CCOc1ccc(Cl)cc1)C(=O)CN1C(=O)NC2(CCCCC2)C1=O | 0 | 0 | 0 | 0 | 0 | - | - | - | - | -
CC1CCCN(c2ncnc3c2cnn3-c2ccccc2)C1 (centres undefined) | 62 | 64 | 0 | 0 | 0 | 0 | 0 | 68 | 0 | 53
CCOC(=O)c1cn(Cc2ccccc2)nc1-c1ccccc1 | 0 | 0 | 0 | 0 | 0 | - | - | - | - | -
COc1ccc2cc3cc(C(=O)N4CCCCC4C)oc3nc2c1 (centres undefined) | 52 | 64 | 0 | 0 | 67 | 64 | 61 | 88 | 75 | 0
CCC(=O)Nc1cccc(NC(=O)c2cc3ccccc3o2)c1 | 54 | 67 | 0 | 0 | 74 | 74 | 67 | 88 | 74 | 70
Cc1ccc(S(=O)(=O)Nc2nc(-c3ccccc3)cs2)cc1 | 0 | 0 | 0 | 0 | 0 | - | - | - | - | -
COc1ccccc1/C=C(/NC(=O)c1ccccc1)C(=O)NCCN1CCOCC1 | 0 | 0 | 0 | 0 | 0 | - | - | - | - | -
O=C(C[C@H]1CC[C@@H]2[C@H](COC[C@H](O)CN2Cc2cccc(F)c2)O1)NCc1cccc(F)c1 | - | - | 0 | 0 | - | - | - | - | - | -
Nc1ccccc1Sc1nc2ccccc2[nH]1 | 57.2 | 61.2 | 0 | 0 | 0 | 60.8 | 57.7 | 84.1 | 85.7 | 71.6
CCOC(=O)c1ccc(NC(=O)c2cc3ccccc3o2)cc1 | 0 | 60 | 0 | 0 | 52 | 0 | 53 | 60 | 0 | 0
CSc1ccc(CN2CCC2(C)C(=O)Nc2cccc(Oc3ccccc3)c2)cc1 (centres undefined) | - | - | 0 | 0 | - | - | - | - | - | -
c1ccc(Cn2c(-c3ccco3)nc3nc4ccccc4nc32)cc1 | 75 | 89 | 0 | 0 | 52 | 0 | 82 | 96 | 82 | 0
Nc1cccc2nc3ccccc3cc12 | 0 | 0 | 0 | 0 | 0 | - | - | - | - | -
CC/C=C/C(=O)N1CC2(CC(c3cccc(NC(=O)COc4ccc(Cl)cc4)c3)=NO2)C[C@H]1C(N)=O (some centres undefined) | 0 | 0 | 0 | 0 | 0 | - | - | - | - | -
COc1ccc(Cl)cc1N(CC(=O)NCc1ccccn1)S(=O)(=O)c1ccc(C)cc1 | - | - | 0 | 0 | - | - | - | - | - | -
CC1(C)SC(=S)N(/N=C/c2ccc(O)cc2)C1N(O)C(=O)Nc1ccc([N+](=O)[O-])cc1 (centres undefined) | 0 | 0 | 0 | 0 | 0 | - | - | - | - | -
COc1ccc(C(=O)Nc2ccc(N3CCN(C(=O)c4cccs4)CC3)cc2)cc1Br | 0 | 0 | 0 | 0 | 0 | - | - | - | - | -
C[C@H](CO)N1C[C@H](C)[C@@H](CN(C)S(C)(=O)=O)Oc2ccc(NC(=O)NC3CCCCC3)cc2C1=O | 0 | 0 | 0 | 0 | 0 | - | - | - | - | -
O=C(Oc1ccc(-c2cn3c(n2)SCC3)cc1)c1ccccc1 | 0 | 0 | 0 | 0 | 71 | 0 | 0 | 0 | 51 | 0
Cn1c(C(=O)Nc2ccc3c(c2)OCCO3)cc2sccc21 | 70 | 74 | 0 | 0 | 79 | 86 | 85 | 97 | 70 | 74
SMILES | SENP8 block-1 | SENP6 block | SENP8 block-2 | SENP1 inh | SENP7 inh | SENP8 confirm | SENP6 confirm | SENP7 confirm | Casp3 SENP sel | SENP luc ctr
COc1ccc(C(=O)/C=C/c2ccc(O)cc2)cc1 | 51 | 0 | 0 | 0 | 62 | 0 | 57 | 76 | 0 | 89
CCc1nc(SCC(=O)NC2CCCC2)c2oc3ccccc3c2n1 | 0 | 0 | 0 | 0 | 0 | - | - | - | - | -
COc1ccc(NC(=O)Nc2ccc(F)cc2F)cc1 | 59 | 74 | 0 | 0 | 80 | 58 | 71 | 93 | 80 | 0
Cc1ccc(-c2csc(NS(=O)(=O)c3cccc(F)c3)n2)o1 | 0 | 0 | 0 | 0 | 0 | - | - | - | - | -
O=C(O)c1ccc(C(=O)C(=O)c2ccccc2)cc1 | 0 | 66 | 0 | 0 | 0 | 0 | 0 | 80 | 85 | 67
COc1ccc2c(c1)CC/C2=N\OC(=O)c1ccccc1C | 72.8 | 78.7 | 0 | 0 | 79.8 | 0 | 82.0 | 82.9 | 71.6 | 0
c1ccc(-c2n[nH]c(-c3ccccn3)n2)nc1 | 0 | 66.2! | 0 | 0 | 58.8 | 52.7 | 51.3 | 78.4 | 84.4 | 61.2
CC(C)c1ccc(/C=C/C(=O)Nc2nncs2)cc1 | 73 | 84 | 0 | 0 | 90 | 0 | 54 | 82 | 63 | 0
COc1ccc(C(=O)Nc2ccc(N3CCCC3)cc2)cc1OC | 94.6 | 94.4 | 0 | 0 | 0 | 87.6 | 97.8 | 101.7 | 97.8 | 89.3
COc1ccc2oc(C(=O)Nc3nc(C)cs3)c(C)c2c1 | 0 | 0 | 0 | 0 | 61 | 0 | 0 | 72 | 55 | 0
O=C(Nc1ncccc1Cl)c1cc2ccccc2o1 | 0 | 63 | 0 | 0 | 64 | 68 | 73 | 92 | 83 | 0
O=C(N/N=C/c1c[nH]c2ccccc12)c1cccc([N+](=O)[O-])c1 | 0 | 0 | 0 | 0 | 0 | - | - | - | - | -
O=C(ONc1ccc(N=NC(=O)c2ccccc2O)cc1)c1ccccc1 | 85.2 | 91.3 | 0 | 0 | 56.3 | 0 | 0 | 0 | 84.6 | 0
Cc1cnc(NC(=O)c2sc3ccccc3c2Cl)s1 | 66 | 80 | 0 | 0 | 84 | 0 | 0 | 53 | 0 | 0
COc1ccccc1N1CCN(c2ccc(-c3ccccc3)nn2)CC1 | 95.4 | 94.1 | 0 | 0 | 0 | 78.8 | 89.4 | 98.5 | 90.0 | 0
CC(=O)c1ccc(OCC(=O)OCC(=O)c2ccc(S(=O)(=O)N3CCCCC3)cc2)cc1 | - | - | 0 | 0 | - | - | - | - | - | -
Nc1ccc(C(=O)O)cc1 | 0 | 0 | 0 | 0 | 0 | - | - | - | - | -
Cc1oncc1C(=O)Nc1ccc2ccccc2c1 | 67 | 88 | 0 | 0 | 81 | 0 | 65 | 96 | 75 | 77
Cc1ccccc1/C(N)=N/OC(=O)c1cccs1 | 0 | 74 | 0 | 0 | 0 | 56 | 55 | 84 | 80 | 62
COc1cc(SC)ccc1C(=O)Nc1ccc(Cl)cn1 | 87.0 | 0 | 0 | 0 | 96.2 | 0 | 0 | 0 | 0 | 0
COC(=O)[C@@H](Cc1c[nH]c2ccccc12)NCc1cccc(B(O)O)c1 | - | - | 0 | 0 | - | - | - | - | - | -
Cc1c(C(=O)N2c3ccccc3CC2C)oc2ccccc12 (centres undefined) | 67.5 | 79.7 | 0 | 0 | 61.6 | 78.0 | 77.4 | 90.3 | 50.7 | 0
